Test results from ChEMBL document CHEMBL4428050, “Design, Synthesis, and Biological Evaluation of Substituted Pyrimidines as Potential Phosphatidylinositol 3-Kinase (PI3K) Inhibitors” (J Med Chem, 2016).
Active and inactive are the calls of the source. No cut-off for these calls is given here.

Assays:
MCF7 = test: Antiproliferative activity against human MCF7 cells after 72 hrs by CCK8 assay; format: functional, cell-based
HL-60 = test: Antiproliferative activity against human HL60 cells after 72 hrs by CCK8 assay; format: functional, cell-based; details: HL-60, 72 h
PC-3 = test: Antiproliferative activity against human PC3 cells after 72 hrs by CCK8 assay; format: functional, cell-based; details: PC-3, 72 h
SK-BR-3 = test: Antiproliferative activity against human SK-BR-3 cells after 72 hrs by CCK8 assay; format: functional, cell-based; details: SK-BR-3, 72 h
[1] = Inhibition of PI3K p110alpha/p85 (unknown origin) using PIP2/ATP as substrate after 1 hr by kinase glo luminescent assay; parameters: species or system Homo sapiens
Method in brief: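 PI3K p110α activity read by Kinase-Glo Plus luminescence. IC50 is the mean of triplicate measurements.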

HeLa = test: Antiproliferative activity against human HeLa cells after 72 hrs by CCK8 assay; format: functional, cell-based
U-937 = test: Antiproliferative activity against human U937 cells after 72 hrs by CCK8 assay; format: functional, cell-based
MDA-MB-231 [2] = test: Antiproliferative activity against human MDA-MB-231 cells by WST8 assay; format: functional, cell-based
K562 = test: Antiproliferative activity against human K562 cells after 72 hrs by CCK8 assay; format: functional, cell-based
NCI-N87 = test: Antiproliferative activity against human NCI-N87 cells after 72 hrs by CCK8 assay; format: functional, cell-based
DU-145 = test: Antiproliferative activity against human DU145 cells after 72 hrs by CCK8 assay; format: functional, cell-based
A-431 = test: Antiproliferative activity against human A431 cells after 72 hrs by CCK8 assay; format: functional, cell-based
PANC-1 = test: Antiproliferative activity against human PANC1 cells after 72 hrs by CCK8 assay; format: functional, cell-based
A549 = test: Antiproliferative activity against human A549 cells after 72 hrs by CCK8 assay; format: functional, cell-based
MOLT-4 = test: Antiproliferative activity against human MOLT4 cells after 72 hrs by CCK8 assay; format: functional, cell-based
[3] = Inhibition of PI3K p110beta/p85 (unknown origin) using PIP2/ATP as substrate after 1 hr by kinase glo luminescent assay; parameters: species or system Homo sapiens
[4] = molecular target: PI3-kinase subunit gamma/Phosphoinositide 3-kinase regulatory subunit 5 (Homo sapiens, UniProt P48736); test: Inhibition of PI3K p110gamma/p101 (unknown origin) using PIP2/ATP as substrate after 1 hr by kinase glo luminescent assay; format: protein-complex assay
Chain of PI3-kinase subunit gamma/Phosphoinositide 3-kinase regulatory subunit 5 (P48736 whole entry): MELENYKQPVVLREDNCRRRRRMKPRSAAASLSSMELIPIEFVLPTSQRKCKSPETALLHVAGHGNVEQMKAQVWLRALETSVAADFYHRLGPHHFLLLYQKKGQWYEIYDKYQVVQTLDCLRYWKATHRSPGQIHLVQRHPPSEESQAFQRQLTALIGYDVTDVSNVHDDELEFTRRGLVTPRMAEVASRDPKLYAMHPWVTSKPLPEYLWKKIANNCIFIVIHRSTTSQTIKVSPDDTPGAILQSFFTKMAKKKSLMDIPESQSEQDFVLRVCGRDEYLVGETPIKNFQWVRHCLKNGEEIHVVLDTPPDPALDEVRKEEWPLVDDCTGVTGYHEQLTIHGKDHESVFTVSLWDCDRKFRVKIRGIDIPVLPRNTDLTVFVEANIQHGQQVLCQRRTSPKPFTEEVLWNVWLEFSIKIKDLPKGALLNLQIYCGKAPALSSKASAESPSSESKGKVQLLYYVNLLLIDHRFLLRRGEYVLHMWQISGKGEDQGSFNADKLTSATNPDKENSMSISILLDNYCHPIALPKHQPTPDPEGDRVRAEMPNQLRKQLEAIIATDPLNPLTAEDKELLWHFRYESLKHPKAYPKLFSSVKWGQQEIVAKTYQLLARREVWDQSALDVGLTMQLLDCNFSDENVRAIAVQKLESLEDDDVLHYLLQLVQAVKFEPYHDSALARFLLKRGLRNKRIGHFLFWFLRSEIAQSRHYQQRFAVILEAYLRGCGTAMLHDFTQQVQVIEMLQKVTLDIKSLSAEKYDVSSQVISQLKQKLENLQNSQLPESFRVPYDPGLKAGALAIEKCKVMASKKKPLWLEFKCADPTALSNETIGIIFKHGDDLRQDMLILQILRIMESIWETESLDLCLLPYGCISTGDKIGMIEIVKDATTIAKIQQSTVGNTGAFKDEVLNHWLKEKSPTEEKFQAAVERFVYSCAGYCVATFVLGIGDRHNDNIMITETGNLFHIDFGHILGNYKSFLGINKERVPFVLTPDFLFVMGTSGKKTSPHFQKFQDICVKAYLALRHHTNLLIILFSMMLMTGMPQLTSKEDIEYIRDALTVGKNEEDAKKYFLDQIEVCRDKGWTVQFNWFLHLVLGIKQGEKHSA
Chain of PI3-kinase subunit gamma/Phosphoinositide 3-kinase regulatory subunit 5 (Q8WYR1 whole entry, further chain): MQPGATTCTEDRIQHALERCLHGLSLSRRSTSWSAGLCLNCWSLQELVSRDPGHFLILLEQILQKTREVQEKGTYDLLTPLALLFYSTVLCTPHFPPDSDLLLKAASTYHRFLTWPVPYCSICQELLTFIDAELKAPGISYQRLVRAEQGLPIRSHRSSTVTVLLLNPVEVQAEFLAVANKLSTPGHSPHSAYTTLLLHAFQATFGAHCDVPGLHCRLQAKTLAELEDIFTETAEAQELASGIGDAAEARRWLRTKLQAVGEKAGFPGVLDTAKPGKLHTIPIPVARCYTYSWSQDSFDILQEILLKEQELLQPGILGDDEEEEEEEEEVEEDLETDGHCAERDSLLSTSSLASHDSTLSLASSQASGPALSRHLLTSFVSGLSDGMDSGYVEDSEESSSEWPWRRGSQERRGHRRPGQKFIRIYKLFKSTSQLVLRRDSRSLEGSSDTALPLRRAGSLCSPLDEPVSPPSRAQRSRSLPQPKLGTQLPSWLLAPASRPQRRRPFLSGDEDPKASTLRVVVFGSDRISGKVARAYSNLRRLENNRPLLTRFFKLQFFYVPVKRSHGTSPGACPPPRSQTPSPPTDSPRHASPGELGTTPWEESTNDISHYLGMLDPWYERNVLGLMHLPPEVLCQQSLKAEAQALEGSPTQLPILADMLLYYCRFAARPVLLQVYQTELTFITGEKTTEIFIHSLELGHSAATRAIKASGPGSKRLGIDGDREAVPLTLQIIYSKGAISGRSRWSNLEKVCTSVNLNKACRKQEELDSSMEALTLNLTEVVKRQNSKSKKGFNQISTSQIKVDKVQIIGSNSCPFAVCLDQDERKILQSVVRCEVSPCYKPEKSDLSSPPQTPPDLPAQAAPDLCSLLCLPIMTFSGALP

[5] = Inhibition of PI3K p110delta/p85 (unknown origin) using PIP2/ATP as substrate after 1 hr by kinase glo luminescent assay; parameters: species or system Homo sapiens
Homo sapiens [6] = species: Homo sapiens; test: Selectivity ratio of IC50 for PI3K p110beta/p85 (unknown origin) to IC50 for PI3K p110alpha/p85 (unknown origin)
Homo sapiens [7] = species: Homo sapiens; test: Inhibition of PI3K in human U937 cells assessed as suppression of AKT phosphorylation at S473 after 24 hrs by Western blot analysis; format: cell-based
MDA-MB-231 [8] = test: Antitumor activity against human MDA-MB-231 cells xenografted in nude mouse assessed as tumor weight at 30 mg/kg, ig administered every 2 days for 19 days measured post last dose (reference value: 0.74 +/- 0.10 g); format: functional
Method in brief: (§1)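 Nude mice carried MDA-MB-231 xenograft tumours and received vehicle or 30 mg/kg intragastrically every two days for 19 days. Estimated tumour volume and body weight were followed over time. Tumours were dissected from 5 mice per group and weighed. Data are mean±SD, n=5, Student t test.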

MDA-MB-231 [9] = test: Antitumor activity against human MDA-MB-231 cells xenografted in nude mouse assessed as tumor size at 30 mg/kg, ig administered every 2 days for 19 days measured post last dose (reference value: 1065 +/- 142 mm'3); format: functional; method in brief: as §1
BGC-823 = test: Antiproliferative activity against human BGC823 cells after 72 hrs by CCK8 assay; format: functional, cell-based; details: Homo sapiens, BGC-823, 72 h
HT-1080 = test: Antiproliferative activity against human HT1080 cells after 72 hrs by CCK8 assay; format: functional, cell-based; details: HT-1080, 72 h
SGC-7901 = test: Antiproliferative activity against human SGC7901 cells after 72 hrs by CCK8 assay; format: functional, cell-based; details: SGC-7901, 72 h
Huh-7 = test: Antiproliferative activity against human HuH7 cells after 72 hrs by CCK8 assay; format: functional, cell-based; details: Huh-7, 72 h
[10] = Toxicity in nude mouse xenografted with human MDA-MB-231 cells assessed as decrease in body weight at 30 mg/kg, ig administered every 2 days for 19 days measured during compound dosing; format: organism-based; details: in vivo, po; method in brief: as §1
Bel-7402 = test: Antiproliferative activity against human Bel7402 cells after 72 hrs by CCK8 assay; format: functional, cell-based; details: Bel-7402, 72 h

Structure (SMILES) | IC50 (MCF7; Homo sapiens, MCF7, 72 h) | IC50 (HL-60) | IC50 (PC-3) | IC50 (SK-BR-3) | IC50 [1] | IC50 (HeLa; Homo sapiens, HeLa, 72 h) | IC50 (U-937; Homo sapiens, U-937, 72 h) | IC50 (MDA-MB-231 [2]) | IC50 (K562; Homo sapiens, K562, 72 h) | IC50 (NCI-N87; Homo sapiens, NCI-N87, 72 h) | IC50 (DU-145; Homo sapiens, DU-145, 72 h) | IC50 (A-431; Homo sapiens, A-431, 72 h) | IC50 (PANC-1; Homo sapiens, PANC-1, 72 h) | IC50 (A549; Homo sapiens, A549, 72 h) | IC50 (MOLT-4; Homo sapiens, MOLT-4, 72 h) | IC50 [3] | IC50 [5] | inhibition (Homo sapiens [7]) | other results
CS(=O)(=O)N1CCN(c2ccc(Nc3nc(-c4cnc(N)cc4C(F)(F)F)cc(N4CCOCC4)n3)cc2)CC1 | 4.97 µM | 0.94 µM | 7.49 µM | 1.63 µM | 0.031 µM | > 100 µM | 2.39 µM | 5.36 µM | 11.2 µM | 1.29 µM | 6.71 µM | 5.9 µM | 2.36 µM | 5.46 µM | 1.11 µM |  |  |  | 
CS(=O)(=O)N1CCN(C(=O)c2ccc(Nc3nc(-c4cnc(N)cc4C(F)(F)F)cc(N4CCOCC4)n3)cc2)CC1 | 12.8 µM | 2.49 µM | 19.5 µM | 4.79 µM | 0.018 µM | > 100 µM | 4.74 µM | 4.34 µM |  | 4.22 µM |  | 10.5 µM | 3.47 µM | 9.13 µM | 1.96 µM | 2.01 µM | 0.013 µM | Active | IC50 [4]: 0.08 µM; Ratio IC50 (Homo sapiens [6]): 112
Nc1cc(C(F)(F)F)c(-c2cc(N3CCOCC3)nc(N3C[C@@H]4OCCO[C@H]4C3)n2)cn1 (racemic) [listing 1 of 2 here] | 2.42 µM |  |  |  | 0.031 µM | 2.66 µM | 0.77 µM |  | 4.26 µM | 1.36 µM |  | 3.68 µM | 3.26 µM | 3.39 µM | 1 µM | 0.175 µM | 0.061 µM |  | Activity (MDA-MB-231 [8]): 0.32 g; Activity (MDA-MB-231 [9]): 402 mm3; IC50 (BGC-823): 3.09 µM; IC50 [4]: 0.158 µM; IC50 (HT-1080): 4.73 µM; IC50 (SGC-7901): 3.14 µM; IC50 (DU-145; du-145): 1.93 µM; IC50 (Huh-7): 4.26 µM; Activity [10]: Non-Toxic; IC50 (Bel-7402): 3.37 µM
Nc1cc(C(F)(F)F)c(-c2nc(N3CCOCC3)nc(N3C[C@H]4OCCO[C@@H]4C3)n2)cn1 |  | 2.7 µM | 5.63 µM | 4.27 µM | 0.068 µM |  |  | 15.1 µM |  |  |  |  |  |  |  |  |  |  | IC50 (MCF7; mcf7): 7.32 µM; IC50 (HeLa; hela): > 100 µM; IC50 (U-937; u-937): 4.03 µM; IC50 (K562; k562): 24.6 µM; IC50 (NCI-N87; nci-n87): 3.9 µM; IC50 (DU-145; du-145): 7.36 µM; IC50 (A-431; a-431): 14.1 µM; IC50 (PANC-1; panc-1): 9.04 µM; IC50 (A549; a549): 8.01 µM; IC50 (MOLT-4; molt-4): 2.28 µM
Nc1cc(C(F)(F)F)c(-c2cc(N3CCOCC3)nc(N3C[C@@H]4OCCO[C@H]4C3)n2)cn1 (racemic) [listing 2 of 2 here] |  |  |  |  |  |  |  |  |  |  |  |  |  |  |  |  |  | Active | 
Nc1cc(C(F)(F)F)c(-c2cc(N3CCOCC3)nc(Nc3cccc(N4CCOCC4)c3)n2)cn1 | 16.5 µM | 4.34 µM | 2.21 µM | 6.53 µM | 0.118 µM | > 100 µM | 10.4 µM | 7.28 µM | 14.9 µM | 4.66 µM | 0.99 µM | 11.5 µM | 8.52 µM | 4.57 µM | 4.07 µM |  |  |  | 
Nc1cc(C(F)(F)F)c(-c2nc(N3CCOCC3)nc(N3C[C@@H]4OCCO[C@H]4C3)n2)cn1 | 9.29 µM | 4.85 µM | 6.24 µM | 3.67 µM | 0.038 µM | > 100 µM | 5.53 µM | 11.9 µM | 24.5 µM | 2.77 µM | 1.08 µM | 32.2 µM | 7.64 µM | 9.5 µM | 2.08 µM |  |  |  | 
Nc1cc(C(F)(F)F)c(-c2cc(N3CCOCC3)nc(N3CCOCC3)n2)cn1 [BUPARLISIB] | 1.5 µM |  |  |  | 0.028 µM | 1.17 µM | 0.58 µM |  | 1.1 µM | 0.66 µM | 0.91 µM | 1.03 µM | 1.83 µM | 1.51 µM | 0.8 µM | 0.259 µM | 0.062 µM | Active | IC50 (BGC-823): 1.43 µM; IC50 (HT-1080): 2.08 µM; IC50 (SGC-7901): 1.24 µM; IC50 (Huh-7): 1.51 µM; IC50 (Bel-7402): 1.92 µM
